# According to ChEMBL document CHEMBL4020841, “Structure Guided Lead Generation toward Nonchiral M. tuberculosis Thymidylate Kinase Inhibitors” (J Med Chem, 2018):
# Activity calls are given as the source filed them. The calls are words filed in the database; no cut-off is given here.
# System: not listed separately
# Test: Inhibition of Mycobacterium tuberculosis TMPK expressed in Escherichia coli BLi5 using dTMP as substrate in presence of ATP by spectrophotometric based LDH/PK/nucleoside diphosphate kinase enzyme coupled assay
# In short: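 Wild-type enzyme from pHL50 in E. coli BLi5, purified by Blue-Sepharose then gel filtration. IC50 fit to four-parameter logistic of % inhibition.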
row,Structure (SMILES),IC50 [µM]
1,Cc1cn(C2CCN(Cc3cccnc3)CC2)c(=O)[nH]c1=O,75
2,COc1ccc(CN2CCC(n3cc(C)c(=O)[nH]c3=O)CC2)cc1,113
3,Cc1cn(C2CCN(Cc3ccccc3)CC2)c(=O)[nH]c1=O,138
4,Cc1cn(C2CCN(CCc3cccc(Oc4ccccc4)c3)CC2)c(=O)[nH]c1=O,11
5,Cc1cn(C2CCN(Cc3cncc4ccccc34)CC2)c(=O)[nH]c1=O,25
6,Cc1cn(C2CN(CCCc3cccc(Oc4ccccc4)c3)C2)c(=O)[nH]c1=O,1140
7,Cc1cn(C2CCN(Cc3ccc(C(=O)O)cc3)CC2)c(=O)[nH]c1=O,141
8,Cc1cn(C2CCN(Cc3nccc4ccccc34)CC2)c(=O)[nH]c1=O,27
9,Cc1cn(C2CCN(CC3CCCCC3)CC2)c(=O)[nH]c1=O,1120
10,Cc1cn(C2CCN(Cc3cc4ccccc4o3)CC2)c(=O)[nH]c1=O,23
11,Cc1ccc(CN2CCC(n3cc(C)c(=O)[nH]c3=O)CC2)cc1,168
12,Cc1cn(C2CCN(Cc3ccc(C#N)cc3)CC2)c(=O)[nH]c1=O,35
13,Cc1cn(C2CCN(Cc3ccnc4ccccc34)CC2)c(=O)[nH]c1=O,25
14,Cc1cn(CC2CCN(Cc3ccc(Oc4ccccc4)cc3)CC2)c(=O)[nH]c1=O,> 2000
15,Cc1cccc(CN2CCC(n3cc(C)c(=O)[nH]c3=O)CC2)c1,72
16,Cc1cn(C2CCN(Cc3cccc4ccccc34)CC2)c(=O)[nH]c1=O,38
17,Cc1cn(C2CCN(Cc3cccc(C(=O)O)n3)CC2)c(=O)[nH]c1=O,143

row,Structure (SMILES),IC50 [µM]
1,Cc1cn(C2CCN(Cc3ccoc3)CC2)c(=O)[nH]c1=O,254
2,Cc1cn(C2CCN(Cc3cc(Oc4ccccc4)c4ccc(Cl)cc4n3)CC2)c(=O)[nH]c1=O,1.8
3,Cc1cn(C2CCN(Cc3cc4ccccc4cn3)CC2)c(=O)[nH]c1=O,26
4,Cc1cn(C2CN(CCc3cccc(Oc4ccccc4)c3)C2)c(=O)[nH]c1=O,1910
5,Cc1cn(C2CN(Cc3cccc(Oc4ccccc4)c3)C2)c(=O)[nH]c1=O,944
6,Cc1cn(C2CCN(Cc3ccc(N(C)C)cc3)CC2)c(=O)[nH]c1=O,328
7,Cc1cn(C2CCN(C(=O)c3ccc(Oc4ccccc4)cc3)CC2)c(=O)[nH]c1=O,353
8,Cc1cn(C2CCN(Cc3cccc(Oc4ccccc4)c3)CC2)c(=O)[nH]c1=O,6.1
9,Cc1cn(C2CCN(Cc3ccncc3)CC2)c(=O)[nH]c1=O,49
10,Cc1cn(C2CCN(Cc3ccco3)CC2)c(=O)[nH]c1=O,114
11,Cc1cn(C2CCN(Cc3ccc(Cl)cc3)CC2)c(=O)[nH]c1=O,40
12,Cc1cn(C2CCN(Cc3ccc4ccccc4c3)CC2)c(=O)[nH]c1=O,20
13,Cc1cn(C2CCN(Cc3ccc(Oc4ccccc4)cc3)CC2)c(=O)[nH]c1=O,29
14,Cc1cn(C2CCN(Cc3cnc4ccccc4c3)CC2)c(=O)[nH]c1=O,17
15,Cc1cn(C2CN(Cc3ccc(Oc4ccccc4)cc3)C2)c(=O)[nH]c1=O,832
16,Cc1cn(C2CCN(C(=O)c3cccc(Oc4ccccc4)c3)CC2)c(=O)[nH]c1=O,235
17,Cc1cn(C2CCN(Cc3ccccn3)CC2)c(=O)[nH]c1=O,96

# System: Mycobacterium tuberculosis
# Test: Inhibition of Mycobacterium tuberculosis TMPK expressed in Escherichia coli BLi5 at 0.8 mM using dTMP as substrate in presence of ATP by spectrophotometric based LDH/PK/nucleoside diphosphate kinase enzyme coupled assay
row,Structure (SMILES),inhibition
1,Cc1cn(CC2CCN(Cc3cccc(Oc4ccccc4)c3)CC2)c(=O)[nH]c1=O,inactive
